Measurements published in ChEMBL document CHEMBL1125657 (J Med Chem, 1991).

Key:
[1] = biological target: Delta-type opioid receptor (Mus musculus) (UniProt P32300); experiment: Maximal inhibition of compound was measured on Mouse vas deferens(MVD) preparation; type: functional
Outline: (§1)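 Agonist activity at 1 μM on electrically stimulated guinea pig ileum and mouse vas deferens preparations. Maximal inhibition or stimulation was recorded, averaged over three determinations.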

[2] = biological target: Mu-type opioid receptor (Cavia porcellus) (UniProt P97266); experiment: Binding affinity of compound was measured against Opioid receptor mu 1 on electrically stimulated guinea pig ileal longitudinal muscle myenteric plexus (GPI)at 100 nM preparation using M as agonist
Outline: (§2)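 Electrically stimulated guinea pig ileal longitudinal muscle was used for μ agonists (M, DAMGO) and κ agonists (EK, U50488H). Mouse vas deferens was used for δ agonists (DADLE, DPDPE). Antagonist at 100 nM unless specified, preincubated 15 min. Agonist concentration-response curves were run without and then with antagonist in the same tissue, giving IC50s. Ke = [antagonist]/(IC50 ratio − 1).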

[3] = tested on: Kappa-type opioid receptor; experiment: Compound was tested for antagonist activity against kappa opioid receptor on electrically stimulated guinea pig ileal longitudinal muscle myenteric plexus (GPI) at 100 nM using EK as agonist ligand.; type: functional; outline: as §2
[4] = Compound was tested for antagonist activity against Opioid receptor delta 1 in mouse vas deferens (MVD) smooth muscle preparation at 100 nM using DADLE as agonist; type: functional; outline: as §2
[5] = biological target: Mu-type opioid receptor (Cavia porcellus) (UniProt P97266); experiment: Maximal inhibition of compound was measured on guinea pig ileal longitudinal muscle (GPI) preparation at 1 uM concentration; type: functional, tissue-based; settings: Muscle tissue; outline: as §1
[6] = biological target: Mu-type opioid receptor (Homo sapiens) (UniProt P35372); experiment: Compound was tested for antagonist activity against mu opioid receptor on electrically stimulated guinea pig ileal longitudinal muscle myenteric plexus (GPI) at 100 nM using M as agonist ligand. IC50; type: functional; outline: as §2
[7] = biological target: Delta-type opioid receptor (Mus musculus) (UniProt P32300); experiment: Binding affinity of compound was measured against Opioid receptor delta 1 in mouse vas deferens (MVD) smooth muscle preparation at 100 nM using DADLE as standard agonist; outline: as §2
[8] = biological target: Kappa-type opioid receptor (Cavia porcellus) (UniProt P41144); experiment: Binding affinity of compound was measured against Opioid receptor kappa 1 on electrically stimulated guinea pig ileal longitudinal muscle myenteric plexus (GPI) at 100 nM preparation using EK as agonist; outline: as §2
[9] = biological target: T1, Kappa-type opioid receptor (Cavia porcellus, UniProt P41144); experiment: (§3) Binding affinity of compound was measured against Opioid receptor kappa 1 on electrically stimulated guinea pig ileal longitudinal muscle myenteric plexus (GPI) at 100 nM preparation using U-50,488H as agonist; outline: as §2
[10] = biological target: Kappa-type opioid receptor (Cavia porcellus) (UniProt P41144); experiment: as §3; outline: as §2
Mu-type opioid receptor [11] = biological target: T2, Mu-type opioid receptor (Cavia porcellus, UniProt P97266); experiment: (§4) Binding affinity of compound was measured against Opioid receptor mu 1 on electrically stimulated guinea pig ileal longitudinal muscle myenteric plexus (GPI)at 100 nM preparation using DAMGO as agonist; outline: as §2
[12] = biological target: Mu-type opioid receptor (Cavia porcellus) (UniProt P97266); experiment: as §4; outline: as §2
[13] = biological target: Opioid receptors; mu & kappa (Homo sapiens) (UniProt P41145+P35372); experiment: Ki ratio measured as the ke values of mu receptor/kappa receptor from guinea pig brain membranes.
[14] = biological target: T1, Kappa-type opioid receptor; experiment: Binding affinity against Opioid receptor kappa 1 was measured in the guinea pig brain membranes using [3H]EK in the presence of 1 uM unlabeled DAMGO as radioligand; type: cell membranes, Membrane
Outline: (§5)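 Guinea pig brain membranes, using a modified version of a published method. μ sites were labelled with [³H]DAMGO. κ sites were labelled with [³H]EK plus 1 μM unlabeled DAMGO. δ sites were labelled with [³H]DADLE plus 1 μM unlabeled DAMGO. Ki values were derived by displacement.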

Mu-type opioid receptor [15] = biological target: T2, Mu-type opioid receptor; experiment: Binding affinity against Opioid receptor mu 1 was measured in the guinea pig brain membranes using [3H]DAMGO as radioligand; type: cell membranes, Membrane; outline: as §5
Mus musculus [16] = experiment: compound was tested for antagonism of the antinociceptive effect of EK opioid agonist, sc in mice in an acetic acid writhing assay in a treated group(icv with 100 nmol of 2.HCl in 5 microL of saline); type: functional
Outline: (§6)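 Mouse acetic acid writhing assay. Antagonist was given icv at 100 nmol in 5 μL saline, timed so its 60-min peak effect fell at the centre of the observation period. Agonists (M, EK, U50488H) were given sc at four dose levels to control and treated mice. ED50 ratio = treated ED50 / control ED50.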

[17] = biological target: Mu-type opioid receptor (Homo sapiens) (UniProt P35372); experiment: Compound was tested for antagonist activity against mu opioid receptor on electrically stimulated guinea pig ileal longitudinal muscle myenteric plexus (GPI) at 100 nM using DAMGO as agonist ligand.; type: functional; outline: as §2
Mus musculus [18] = experiment: Compound was tested for antagonism of the antinociceptive effect of U-50, 488H opioid agonist, sc in mice in an acetic acid writhing assay in a control group; type: functional; outline: as §6
[19] = biological target: Delta-type opioid receptor (Mus musculus) (UniProt P32300); experiment: Binding affinity of compound was measured against Opioid receptor delta 1 in mouse vas deferens (MVD) smooth muscle preparation at 100 nM using DPDPE as standard agonist; outline: as §2
Mus musculus [20] = experiment: Compound was tested for antagonism of the antinociceptive effect of M opioid agonist, sc in mice in an acetic acid writhing assay in a control group; type: functional; outline: as §6
Mus musculus [21] = experiment: Compound was tested for antagonism of the antinociceptive effect of EK opioid agonist, sc in mice in an acetic acid writhing assay in a control group; type: functional; outline: as §6
[22] = biological target: Kappa-type opioid receptor (Homo sapiens) (UniProt P41145); experiment: Compound was tested for antagonist activity against kappa opioid receptor on electrically stimulated guinea pig ileal longitudinal muscle myenteric plexus (GPI) at 100 nM using U-50,488H as agonist ligand.; type: functional; outline: as §2
Mus musculus [23] = experiment: Compound was tested for antagonism of the antinociceptive effect of M opioid agonist, sc in mice in an acetic acid writhing assay in a treated group(icv with 100 nmol of 2.HCl in 5 microL of saline); type: functional; outline: as §6
Mus musculus [24] = experiment: Compound was tested for antagonism of the antinociceptive effect of U-50, 488H opioid agonist, sc in mice in an acetic acid writhing assay in a treated group(icv with 100 nmol of 2.HCl in 5 microL of saline); type: functional; outline: as §6
[25] = biological target: Mu-type opioid receptor (Homo sapiens) (UniProt P35372); experiment: Compound was tested for antagonist activity against mu opioid receptor on electrically stimulated guinea pig ileal longitudinal muscle myenteric plexus (GPI) at 100 nM using M as agonist ligand.; type: functional; outline: as §2

Mu-type opioid receptor (Homo sapiens), sequence (P35372 whole entry): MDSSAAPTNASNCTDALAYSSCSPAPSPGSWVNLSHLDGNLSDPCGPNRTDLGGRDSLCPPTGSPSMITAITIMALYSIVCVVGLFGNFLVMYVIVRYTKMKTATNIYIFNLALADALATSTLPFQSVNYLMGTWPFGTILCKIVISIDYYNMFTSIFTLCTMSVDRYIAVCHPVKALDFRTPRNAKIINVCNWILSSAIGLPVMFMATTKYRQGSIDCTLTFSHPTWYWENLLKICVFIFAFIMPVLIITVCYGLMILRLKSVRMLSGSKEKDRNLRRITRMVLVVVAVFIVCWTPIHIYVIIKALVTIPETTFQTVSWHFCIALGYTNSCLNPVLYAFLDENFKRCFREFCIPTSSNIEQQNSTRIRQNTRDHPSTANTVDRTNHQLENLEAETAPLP
T2 sequence (P97266 whole entry): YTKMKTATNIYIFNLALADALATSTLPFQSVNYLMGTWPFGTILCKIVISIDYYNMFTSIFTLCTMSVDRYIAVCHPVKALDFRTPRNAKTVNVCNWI
Mu-type opioid receptor (Cavia porcellus), sequence (P97266 whole entry): as above
Delta-type opioid receptor (Mus musculus), sequence (P32300 whole entry): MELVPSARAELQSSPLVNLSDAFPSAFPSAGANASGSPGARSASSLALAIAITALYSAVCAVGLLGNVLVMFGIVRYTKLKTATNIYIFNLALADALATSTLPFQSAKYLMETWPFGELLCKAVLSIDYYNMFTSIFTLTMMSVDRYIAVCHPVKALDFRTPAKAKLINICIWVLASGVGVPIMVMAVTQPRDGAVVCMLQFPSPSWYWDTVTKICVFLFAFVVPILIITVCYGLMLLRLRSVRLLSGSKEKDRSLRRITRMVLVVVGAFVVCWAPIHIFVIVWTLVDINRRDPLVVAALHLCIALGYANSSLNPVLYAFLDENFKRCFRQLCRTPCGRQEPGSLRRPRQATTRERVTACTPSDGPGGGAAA
Kappa-type opioid receptor (Cavia porcellus), sequence (P41144 whole entry): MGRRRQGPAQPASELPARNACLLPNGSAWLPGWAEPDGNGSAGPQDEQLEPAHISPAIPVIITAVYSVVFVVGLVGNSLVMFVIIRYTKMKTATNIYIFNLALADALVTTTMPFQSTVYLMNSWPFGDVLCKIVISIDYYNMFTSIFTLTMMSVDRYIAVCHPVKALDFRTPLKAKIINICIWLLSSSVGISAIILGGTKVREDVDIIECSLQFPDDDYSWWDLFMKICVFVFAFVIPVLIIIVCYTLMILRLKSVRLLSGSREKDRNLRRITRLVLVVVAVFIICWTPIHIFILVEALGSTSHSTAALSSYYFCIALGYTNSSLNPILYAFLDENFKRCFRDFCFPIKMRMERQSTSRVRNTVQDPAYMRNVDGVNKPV
T1 sequence (P41144 whole entry): as above
Opioid receptors; mu & kappa (Homo sapiens), sequence (P35372 whole entry, looked up): as the sequence (P35372 whole entry) above
Opioid receptors; mu & kappa (Homo sapiens), sequence (P41145 whole entry, looked up): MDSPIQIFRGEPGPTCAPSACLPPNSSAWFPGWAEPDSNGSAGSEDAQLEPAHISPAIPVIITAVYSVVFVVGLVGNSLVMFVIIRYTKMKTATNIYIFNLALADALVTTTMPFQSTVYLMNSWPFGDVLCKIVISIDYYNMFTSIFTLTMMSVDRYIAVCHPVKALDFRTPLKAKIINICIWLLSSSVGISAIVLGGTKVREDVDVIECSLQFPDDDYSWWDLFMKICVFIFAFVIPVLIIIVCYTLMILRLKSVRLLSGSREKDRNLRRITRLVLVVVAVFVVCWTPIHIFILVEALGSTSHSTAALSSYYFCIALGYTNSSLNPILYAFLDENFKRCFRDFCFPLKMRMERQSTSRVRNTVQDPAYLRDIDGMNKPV
Kappa-type opioid receptor (Homo sapiens), sequence (P41145 whole entry): as the sequence (P41145 whole entry, looked up) above

| Compound | Activity [1] | Ke [2] [nM] | Ratio [3] | Ratio [4] | Activity [5] | Ratio [6] | Ke [7] [nM] | Ke [8] [nM] | Ki [9] [nM] | Ke [10] [nM] | Ki (Mu-type opioid receptor [11]) [nM] | Ke [12] [nM] | Ratio [13] | Ki [14] [nM] | Ki (Mu-type opioid receptor [15]) [nM] | other results |
| --- | --- | --- | --- | --- | --- | --- | --- | --- | --- | --- | --- | --- | --- | --- | --- | --- |
| Oc1ccc2c3c1O[C@H]1C(SSC4=CC[C@@]5(O)[C@H]6Cc7ccc(O)c8c7[C@@]5(CCN6CC5CC5)[C@H]4O8)=CC[C@@]4(O)[C@@H](C2)N(CC2CC2)CC[C@]314 | 15 | 2.2 | 9.7 | 8.6 | 40 | 14.6 | 13.2 | 3.5 | – | – | – | – | – | – | – | – |
| Oc1ccc2c3c1O[C@H]1c4[nH]c5c(c4C[C@@]4(O)[C@@H](C2)N(CC2CC2)CC[C@]314)C[C@@]1(O)[C@H]2Cc3ccc(O)c4c3[C@@]1(CCN2CC1CC1)[C@H]5O4 [NORBINALTORPHIMINE] | 16 | 14 | – | – | 14 | – | 10.6 | 0.55 | 0.26 | 0.21 | 47 | 22 | – | – | – | – |
| O=C1C(=Cc2ccccc2)C[C@@]2(O)[C@H]3Cc4ccc(O)c5c4[C@@]2(CCN3CC2CC2)[C@H]1O5 | -35 | 8.3 | 2 | 35 | -8 | 13.1 | 2.9 | 100 | – | – | – | – | – | – | – | – |
| Cn1c2c(c3c1[C@@H]1Oc4c(O)ccc5c4[C@@]14CCN(CC1CC1)[C@H](C5)[C@]4(O)C3)C[C@@]1(O)[C@H]3Cc4ccc(O)c5c4[C@@]1(CCN3CC1CC1)[C@H]2O5 [BINALTORPHIMINE] | – | – | – | – | – | – | – | – | – | – | – | – | 44 | 0.41 | 18 | – |
| Oc1ccc2c3c1O[C@H]1c4sc5c(c4C[C@@]4(O)[C@@H](C2)N(CC2CC2)CC[C@]314)C[C@@]1(O)[C@H]2Cc3ccc(O)c4c3[C@@]1(CCN2CC1CC1)[C@H]5O4 | -26 | 41 | 39 | 4 | -17 | 3.5 | 33 | 2.6 | 1.4 | 3.1 | 189 | > 103 | – | – | – | ED50 (Mus musculus [16]): 0.13 mg/kg; Ratio [17]: 1.9; ED50 (Mus musculus [18]): 1.5 mg/kg; Ke [19]: > 556 nM; ED50 (Mus musculus [20]): 0.91 mg/kg; ED50 (Mus musculus [21]): 0.038 mg/kg; Ratio [22]: 33; ED50 (Mus musculus [23]): 5.4 mg/kg; ED50 (Mus musculus [24]): 11.2 mg/kg |
| Oc1ccc2c3c1O[C@H]1C4=C(C[C@@]5(O)[C@@H](C2)N(CC2CC2)CC[C@]315)C(c1ccccc1)C1=C(O4)[C@@H]2Oc3c(O)ccc4c3[C@@]23CCN(CC2CC2)[C@H](C4)[C@]3(O)C1 | 9 | 39 | 39 | 3.8 | -24 | – | 36 | 2.6 | – | – | – | – | 11 | 10 | 29 | Ratio [25]: 3.6 |
